According to ChEMBL document CHEMBL4177583, “1-Hydroxypyrido[2,3-d]pyrimidin-2(1H)-ones as novel selective HIV integrase inhibitors obtained via privileged substructure-based compound libraries” (Bioorg Med Chem, 2017):
pEC50: −log10 of the molar value. Calls of active or inactive are those of the source. The rule behind the calls is not given here.

Key:
[1] = test system: Human immunodeficiency virus 1; assay: Antiviral activity against HIV1 3B infected in human MT4 cells assessed as inhibition of viral-induced cytopathic effect by MTT assay; type: functional, organism-based
Outline: (§1)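 MT-4 cells resuspended at 6×10^5 cells/mL and infected with HIV-1 IIIB or HIV-2 ROD at 100-300 CCID50. Compounds tested as serial five-fold dilutions in triplicate wells. Viability read by MTT reduction at 540 and 690 nm after 5 days. Median OD of two or three wells used. EC50 is the concentration giving 50% protection from viral cytopathicity.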

[2] = test system: Human immunodeficiency virus 2; assay: Antiviral activity against HIV2 ROD […] infected in human MT4 cells assessed as inhibition of viral-induced cytopathic effect by MTT assay; type: functional, organism-based, ISOLATE ROD; outline: as §1
[3] = (§2) Cytotoxic activity against mock-infected human MT4 cellls assessed as reduction in cell viability by MTT assay; type: cell-based; conditions: mock-infected MT4 cells
Outline: (§3)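 Mock-infected MT-4 cells (6×10^5 cells/mL) run in parallel with infected wells. Compounds tested as serial five-fold dilutions in triplicate. Viability read by MTT at 540/690 nm after 5 days, using the median OD of two or three wells. CC50 is the concentration reducing mock-infected cell viability by 50%. '>' marks the highest concentration tested that was non-cytotoxic.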

[4] = Selectivity index, ratio of CC50 for cytotoxic activity against mock-infected human MT4 cells to EC50 for antiviral activity against HIV1 3B infected in human MT4 cells; type: toxicity, cell-based; conditions: mock-infected (CC50) and HIV1 3B infected (EC50)
Outline: (§4)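 SI calculated as CC50 (mock-infected MT-4, MTT, 5 days) divided by EC50 against HIV-1 IIIB or HIV-2 ROD in MT-4 cells measured in the same MTT cytoprotection assay.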

[5] = Selectivity index, ratio of CC50 for cytotoxic activity against mock-infected human MT4 cells to EC50 for antiviral activity against HIV2 ROD […] infected in human MT4 cells; type: toxicity, cell-based; conditions: mock-infected (CC50) and HIV2 ROD infected (EC50); outline: as §4
[6] = molecular target: Human immunodeficiency virus type 1 reverse transcriptase (Human immunodeficiency virus 1) (UniProt Q72547); assay: Inhibition of RNase H inhibition activity of HIV-1 BH10 reverse transcriptase expressed in Escherichia coli at 100 uM pre-incubated for 5 mins before [32P]-labeled template primer 31Trna/21P addition by polyacrylamide gel electrophoresis method
Outline: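 Recombinant WT HIV-1 BH10 RT (20-40 nM) preincubated with compound for 5 min at 37°C. Buffer: 50 mM Tris-HCl pH 8.0, 50 mM NaCl, 5 mM MgCl2, 5% DMSO. Reactions started with 25 nM 5'-[32P]-labeled 31Trna/21P template-primer. Sampled from 0 to 4 min at 37°C, quenched with EDTA/formamide, and resolved by denaturing PAGE.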

MT4 = assay: as §2; type: cell-based; conditions: mt4; outline: as §3
[7] = Human immunodeficiency virus 1, 3B, MT4
[8] = Human immunodeficiency virus 2, ISOLATE ROD, MT4

SMILES	pEC50 [1, 7]	pEC50 [2, 8]	CC50 [3] [µM]	selectivity ratio [4]	selectivity ratio [5]	inhibition [6]	pEC50 [1]	pEC50 [2]	CC50 (MT4) [µM]
O=C(Cn1cc(-c2cccc(Nc3nc(=O)n(O)c4ncccc34)c2)nn1)Nc1ccc(C(F)(F)F)cc1	< 3.62	< 3.62	> 239	1	1	–	–	–	–
O=c1nc(Nc2cccc(-c3cn(-c4cccc5ccccc45)nn3)c2)c2cccnc2n1O	4.57	4.16	> 279	> 10	> 4	–	–	–	–
O=c1c2cc(Br)ccc2n(Cc2cn(Cc3ccc(F)cc3)nn2)c(=O)n1O	< 4.60	< 4.60	25.1	< 1	< 1	Active	–	–	–
O=c1c2cc(Br)ccc2n(Cc2cn(Cc3ccc(Br)cc3)nn2)c(=O)n1O	< 4.66	< 4.66	21.8	< 1	< 1	–	–	–	–
O=c1c2cc(Br)ccc2n(Cc2cn(Cc3ccccc3Cl)nn2)c(=O)n1O	< 4.65	< 4.65	22.3	< 1	< 1	–	–	–	–
Cc1ccc(Cn2cc(-c3ccccc3Nc3nc(=O)n(O)c4ncccc34)nn2)cc1	< 5.96	< 5.96	1.1	< 1	< 1	–	–	–	–
O=c1c2cc(Br)ccc2n(Cc2cn(Cc3ccc(Cl)cc3)nn2)c(=O)n1O	< 4.62	< 4.62	24.1	< 1	< 1	–	–	–	–
O=C(Cn1cc(-c2cccc(Nc3nc(=O)n(O)c4ncccc34)c2)nn1)Nc1ccc(F)cc1	3.63	< 3.58	> 265	> 1	1	–	–	–	–
O=c1nc(Nc2ccccc2-c2cn(Cc3ccc(F)cc3)nn2)c2cccnc2n1O	< 5.57	< 5.57	2.7	< 1	< 1	–	–	–	–
O=c1nc(Nc2cccc(-c3cn(CCc4ccccc4)nn3)c2)c2cccnc2n1O	5.02	4.84	> 294	> 31	> 20	–	–	–	–
O=c1c2cc(Br)ccc2n(Cc2cn(Cc3ccccc3)nn2)c(=O)n1O	< 4.63	< 4.63	23.7	< 1	< 1	–	–	–	–
Cc1nnc(C(=O)NC(C)(C)c2nc(C(=O)NCc3ccc(F)cc3)c(O)c(=O)n2C)o1	8.11	7.96	> 55.8	–	–	–	–	–	–
COc1cc2c(cc1Cc1cccc(Cl)c1F)c(=O)c(C(=O)O)cn2[C@H](CO)C(C)C	8.64	8.42	6.3	–	–	–	–	–	–
Cc1ccccc1Cn1cc(Cn2c(=O)n(O)c(=O)c3cc(Br)ccc32)nn1	< 4.75	< 4.75	17.8	< 1	< 1	–	–	–	–
O=C(Cn1cc(-c2cccc(Nc3nc(=O)n(O)c4ncccc34)c2)nn1)Nc1ccccc1	4.57	< 3.56	> 275	> 10	1	–	–	–	–
Cc1cccc(Cn2cc(Cn3c(=O)n(O)c(=O)c4cc(Br)ccc43)nn2)c1	< 4.62	< 4.62	24	< 1	< 1	–	–	–	–
O=c1nc(Nc2cccc(-c3cn(CCCc4ccccc4)nn3)c2)c2cccnc2n1O	4.58	< 3.62	239	9	< 1	–	–	–	–
Cc1nnc(C(=O)NC(C)(C)c2nc(C(=O)NCc3ccc(F)cc3)c(O)c(=O)n2C)o1 [RALTEGRAVIR POTASSIUM]	–	–	–	–	–	–	8.11	7.80	> 51.8
O=C(Cn1cc(-c2cccc(Nc3nc(=O)n(O)c4ncccc34)c2)nn1)c1ccc(F)cc1	5.52	< 3.56	> 273	> 91	1	–	–	–	–
O=c1c2cc(Br)ccc2n(Cc2cn(Cc3cccc(F)c3)nn2)c(=O)n1O	< 4.60	< 4.60	24.9	< 1	< 1	–	–	–	–
O=c1c2cc(Br)ccc2n(Cc2cn(Cc3ccc([N+](=O)[O-])cc3)nn2)c(=O)n1O	< 4.65	< 4.65	22.4	< 1	< 1	–	–	–	–
O=c1nc(Nc2cccc(-c3cn(Cc4ccc(F)cc4)nn3)c2)c2cccnc2n1O	6.04	5.55	> 291	> 318	> 103	–	–	–	–
O=c1c2cc(Br)ccc2n(Cc2cn(Cc3ccc(F)c(F)c3)nn2)c(=O)n1O	< 4.61	< 4.61	24.7	< 1	< 1	–	–	–	–
